Active and inactive are the calls of the source. No cut-off for these calls is given here.
Key:
[1] = molecular target: T1, Prostaglandin G/H synthase 2 (Homo sapiens) (UniProt P35354); test: Inhibition of human COX2 using arachidonic acid as substrate assessed as formation of TMPD at 50 uM incubated for 5 mins prior to substrate addition measured after 5 mins by spectrophotometry
T1 sequence (whole entry): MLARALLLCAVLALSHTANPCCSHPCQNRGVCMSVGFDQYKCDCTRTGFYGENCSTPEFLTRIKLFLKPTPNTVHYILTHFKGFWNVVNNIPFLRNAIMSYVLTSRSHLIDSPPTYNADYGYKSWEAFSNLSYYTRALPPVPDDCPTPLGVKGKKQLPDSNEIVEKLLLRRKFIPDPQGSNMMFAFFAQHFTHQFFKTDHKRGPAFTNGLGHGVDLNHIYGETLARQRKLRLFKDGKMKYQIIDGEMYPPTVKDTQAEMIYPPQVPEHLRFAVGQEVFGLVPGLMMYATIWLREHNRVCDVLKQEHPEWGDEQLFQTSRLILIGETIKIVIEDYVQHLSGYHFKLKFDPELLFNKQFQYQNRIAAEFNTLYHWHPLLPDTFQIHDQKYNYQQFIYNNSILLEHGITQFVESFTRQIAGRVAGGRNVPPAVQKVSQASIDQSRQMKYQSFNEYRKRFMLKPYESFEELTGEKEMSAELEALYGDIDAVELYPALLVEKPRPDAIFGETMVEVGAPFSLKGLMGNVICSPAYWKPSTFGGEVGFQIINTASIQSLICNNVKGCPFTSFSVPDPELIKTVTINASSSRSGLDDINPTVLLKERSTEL
In short: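 Human recombinant COX-2 (1:1000) in 0.1 M Tris pH 8.0 with hematin, pre-incubated 5 min at room temperature with 50 μM compound. TMPD and arachidonic acid then added and incubated 5 min at room temperature. Oxidized TMPD read at 550 nm. Controls: DMSO (100%) and no arachidonic acid. Triplicate, mean ± SD.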

[2] = molecular target: T2, Polyunsaturated fatty acid 5-lipoxygenase (Homo sapiens) (UniProt P09917); test: Inhibition of human 5-LOX using lionleic acid as substrate assessed as formation of 13-HPOD at 50 uM incubated for 10 mins prior to substrate addition measured after 10 secs by UV absorbance assay
T2 sequence (whole entry): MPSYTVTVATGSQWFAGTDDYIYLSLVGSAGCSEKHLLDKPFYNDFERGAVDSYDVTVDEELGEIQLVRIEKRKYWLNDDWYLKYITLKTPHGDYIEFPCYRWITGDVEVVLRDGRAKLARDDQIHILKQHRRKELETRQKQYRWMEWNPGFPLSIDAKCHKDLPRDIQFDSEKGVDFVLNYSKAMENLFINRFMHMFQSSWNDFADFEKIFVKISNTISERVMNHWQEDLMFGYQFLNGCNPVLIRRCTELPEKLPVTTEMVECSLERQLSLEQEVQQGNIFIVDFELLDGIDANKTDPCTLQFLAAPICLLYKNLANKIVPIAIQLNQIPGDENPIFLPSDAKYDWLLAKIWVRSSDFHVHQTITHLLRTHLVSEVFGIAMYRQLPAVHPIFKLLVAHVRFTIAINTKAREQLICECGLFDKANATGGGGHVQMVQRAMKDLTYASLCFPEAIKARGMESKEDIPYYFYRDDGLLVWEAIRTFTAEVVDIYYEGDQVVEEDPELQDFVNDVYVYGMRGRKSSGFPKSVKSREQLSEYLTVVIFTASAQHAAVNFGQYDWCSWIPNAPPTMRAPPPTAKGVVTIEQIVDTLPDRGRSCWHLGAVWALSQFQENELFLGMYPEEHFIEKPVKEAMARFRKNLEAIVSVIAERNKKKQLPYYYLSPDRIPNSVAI
In short: (§1)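 Recombinant human 5-LOX (1:4000 dilution) in 50 mM Tris pH 7.5 with 2 mM EDTA, 2 mM CaCl2 and ATP, pre-incubated 10 min at room temperature with 50 μM compound (DMSO stock diluted in buffer). Linoleic acid (100 μM final) then added. Conjugated-diene HPOD formation read at 234 nm over 20 min, starting after 10 s mixing. Activity given relative to DMSO control (100%) and no-enzyme blank (0%). Triplicate.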

[3] = molecular target: T2, Polyunsaturated fatty acid 5-lipoxygenase (Homo sapiens); test: Modulation of human 5-LOX using linoleic acid as substrate at 50 uM; in short: as §1
[4] = molecular target: T2, Polyunsaturated fatty acid 5-lipoxygenase (Homo sapiens); test: Modulation of human 5-LOX using arachidonic acid as substrate at 50 uM
In short: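 Human 5-LOX in Tris pH 7.5 buffer with EDTA and CaCl2, pre-incubated 10 min with 50 μM compound. Substrate was arachidonic acid, 100 μM final. Residual activity measured by UV absorbance of conjugated diene product, relative to an uninhibited control.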

[5] = molecular target: T3, Polyunsaturated fatty acid 5-lipoxygenase (Homo sapiens, UniProt P09917); test: Binding affinity to human 5-LOX-linoleic acid complex
T3 sequence (P09917 whole entry): T2 sequence (whole entry)
In short: (§2)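 Human 5-LOX in 50 mM Tris pH 7.5 with 2 mM EDTA and 2 mM CaCl2, pre-incubated 10 min at room temperature with the modulator at fixed 0–50 μM. Linoleic acid was varied 37.5–300 μM with ATP at 100 μM. Initial rates came from the 234 nm diene absorbance, in triplicate. Dissociation constants for free and substrate-bound enzyme were derived by Lineweaver-Burk slope/intercept re-plots.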

[6] = Critical micelle concentration of the compound in 50 mM Tris buffer containing 2 mM EDTA, 2 mM CaCl2 at pH 7.5 at 19 degC; assay type: ADME
In short: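 Surface tension measured across a range of compound concentrations in the 5-LOX assay buffer at room temperature (19 °C) and plotted against log concentration. The CMC was read from this plot.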

[7] = molecular target: T3, Polyunsaturated fatty acid 5-lipoxygenase; test: Binding affinity to human 5-LOX using linoleic acid as substrate; in short: as §2
[8] = molecular target: T2, Polyunsaturated fatty acid 5-lipoxygenase (Homo sapiens); test: Non-competitive activation of human 5-LOX using linoleic acid as substrate assessed as increase in Vmax (app) at 12.5 to 25 uM by Michaelis-Menten equation analysis in presence of ATP
In short: (§3)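 Human 5-LOX, UV assay at 234 nm as in screening. Initial velocities measured with ATP varied over 12.5–200 μM, linoleic acid fixed at 100 μM, and activator at 0, 12.5 or 25 μM. Vmax(app) and Km(app) obtained from Michaelis-Menten and Lineweaver-Burk plots. Triplicate.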

[9] = molecular target: T2, Polyunsaturated fatty acid 5-lipoxygenase (Homo sapiens); test: Non-essential mixed type activation of human 5-LOX assessed as decrease in Km (app) at 12.5 to 25 uM by Michaelis-Menten/ Lineweaver-Burk plot analysis in presence of lonoleic acid
In short: (§4)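 Human 5-LOX, conjugated diene read at 234 nm (ε = 25000 M−1cm−1). ATP fixed at 100 μM, linoleic acid varied over 37.5–300 μM, activator at 0, 12.5 or 25 μM. Km(app) and Vmax(app) taken from Michaelis-Menten and Lineweaver-Burk plots. Triplicate, mean ± SD.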

[10] = molecular target: T2, Polyunsaturated fatty acid 5-lipoxygenase (Homo sapiens); test: Non-competitive activation of human 5-LOX using linoleic acid as substrate assessed as increase in Vmax (app) at 12.5 to 25 uM by Lineweaver-Burk plot analysis in presence of ATP; in short: as §3
[11] = molecular target: T2, Polyunsaturated fatty acid 5-lipoxygenase (Homo sapiens); test: Binding affinity to human 5-LOX-linoleic acid complex at <10 uM by Lineweaver-Burk plot analysis relative to human 5-LOX
[12] = molecular target: T2, Polyunsaturated fatty acid 5-lipoxygenase (Homo sapiens); test: Non-essential mixed type activation of human 5-LOX assessed as increase in Vmax (app) at 12.5 to 25 uM by Michaelis-Menten/ Lineweaver-Burk plot analysis in presence of linoleic acid; in short: as §4
[13] = molecular target: T2, Polyunsaturated fatty acid 5-lipoxygenase (Homo sapiens); test: Activation of human 5-LOX using lionleic acid as substrate assessed as formation of 13-HPOD at 50 uM incubated for 10 mins prior to substrate addition measured after 10 secs by UV absorbance assay; in short: as §1
[14] = molecular target: T2, Polyunsaturated fatty acid 5-lipoxygenase (Homo sapiens); test: Activation of human 5-LOX using lionleic acid as substrate assessed as formation of 13-HPOD incubated for 10 mins prior to substrate addition measured after 10 secs by UV absorbance assay; in short: as §1
[15] = molecular target: T2, Polyunsaturated fatty acid 5-lipoxygenase (Homo sapiens); test: Binding affinity to human 5-LOX-linoleic acid complex by Lineweaver-Burk plot analysis
[16] = molecular target: T2, Polyunsaturated fatty acid 5-lipoxygenase (Homo sapiens); test: Binding affinity to human 5-LOX using linoleic acid as substrate by Lineweaver-Burk plot analysis
[17] = Critical micelle concentration of the compound in 50 mM Tris buffer with 2 mM EDTA and 2 mM CaCl2 at pH 7.5 at 19 degC

Compound	inhibition [1] [%]	inhibition [2]	also measured
CCCCCCCCCOc1ccc(COc2cccc(O)c2C(=O)O)cc1	< 50	inactive	–
CCCCCCCCCCc1cccc(O)c1C(=O)O	< 50	Active	–
CCCCCCCCCCCCCCCc1cccc(O)c1C(=O)O	< 50	Active	–
Oc1ccccc1-c1nc2ccccc2o1	50	inactive	–
CC(C)CCCC(C)CCOc1ccc(COc2cccc(O)c2C(=O)[O-])cc1.[K+] (configuration not stated)	< 50	50%	Activity [3]: Active; Activity [4]: inactive; Ki [5]: 140 µM; CMC [6]: 395 µM; Ki [7]: 70.3 µM
CCCCCCCc1ccc(CCc2cccc(O)c2C(=O)O)cc1	< 50	–	–
CCCCCCCCCOc1cccc(O)c1C(=O)O	< 50	–	–
CCCCCOc1ccc(COc2cccc(O)c2C(=O)[O-])cc1.[K+]	< 50	–	Activity [8]: Active; Activity [3]: Active; Activity [9]: Active; Activity [10]: Active; Activity [4]: inactive; fold change (FC) [11]: 50; CMC [6]: 628 µM; Activity [12]: Active; Activity [13]: Active; Activity [14]: Dose-dependent effect; Ka [15]: 380 nM; Ka [16]: 8.65 µM
CCCCCCCCCCc1ccc(CCc2cc(O)cc(O)c2C(=O)O)cc1	< 50	–	–
CCCCC/C=C\C/C=C\CCCCCCCC(=O)O [LINOLEIC ACID]	–	–	CMC [17]: 185 µM
CCCCCCCCCCCCCCCc1cc(O)cc(O)c1C(=O)O	< 50	Active	–
CCCCCCCc1ccc(CCc2cc(O)cc(O)c2C(=O)O)cc1	< 50	–	–
CCCCCCCOc1ccc(COc2cccc(O)c2C(=O)O)cc1	< 50	inactive	–
CCCCCCCOc1cccc(COc2cccc(O)c2C(=O)O)c1	< 50	–	–
CCCCCc1cccc(O)c1C(=O)O	< 50	Active	–
CCCCCCCCCOc1cccc(COc2cccc(O)c2C(=O)O)c1	< 50	–	–
CCCCCCCCCCCCCCOc1cccc(O)c1C(=O)O	< 50	–	–

From ChEMBL document CHEMBL3091418, “Discovery of a novel activator of 5-lipoxygenase from an anacardic acid derived compound collection” (Bioorg Med Chem, 2013)
